# Source: ChEMBL document CHEMBL1157609, “Discovery of vaniprevir (MK-7009), a macrocyclic hepatitis C virus NS3/4a protease inhibitor” (J Med Chem, 2010)
# Tested on: not listed separately
# Test: Inhibition of HCV JFH-1 full length NS3/4A protease expressed in Escherichia coli after 1 hr by time-resolved fluorescence assay
# Design: species or system Hepatitis C virus JFH-1
# Conditions: not given
# Summary of the method: (§1)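 Full-length NS3/4A (1b BK or 2a JFH) purified from E. coli. TRF peptide substrate added at 100 nM final. Reaction run 1 h at RT, then quenched with 500 mM MES pH 5.5. Read at ex 340/em 615 nm with 400 μs delay. Ki from a four-parameter fit.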
row,Structure (SMILES),Ki [nM]
1,C=C[C@@H]1C[C@]1(NC(=O)[C@@H]1C[C@@H]2CN1C(=O)[C@H](C(C)(C)C)NC(=O)OCCC/C=C/c1cccc3c1CN(C3)C(=O)O2)C(=O)NS(=O)(=O)C1CC1,2.6

# Tested on: Hepatitis C virus
# Test: Antiviral activity against HCV Con1 infected in human HuH7 cells assessed as inhibition of viral replication after 24 hrs by replicon assay in presence of 50% normal human serum
# Assay type: functional, organism-based, Hepacivirus hominis
# Conditions: Con1, Huh-7, 24 h
# Summary of the method: (§2)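 Huh-7 cells stably carrying a bicistronic replicon (1b con1 or 2a JFH) seeded at 20000 cells/well and held 24 h at 37 °C/5% CO2 in DMEM with 10% FBS or 50% NHS. Compound added in DMSO (1% final) for a further 24 h. Cells fixed and permeabilized. Replicon RNA quantified by in situ hybridization of a radiolabeled neomycin-resistance probe (50 °C, 18 h), followed by RNase A treatment.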
row,Structure (SMILES),IC50 [nM]
1,C=C[C@@H]1C[C@]1(NC(=O)[C@@H]1C[C@@H]2CN1C(=O)[C@H](C(C)(C)C)NC(=O)OCCC/C=C/c1cccc(c1)CN(C)C(=O)O2)C(=O)NS(=O)(=O)C1CC1,42
2,C=C[C@@H]1C[C@]1(NC(=O)[C@@H]1C[C@@H]2CN1C(=O)[C@H](C(C)(C)C)NC(=O)OCCC/C=C/c1cccc3c1CCN(C3)C(=O)O2)C(=O)NS(=O)(=O)C1CC1,2900
3,C=C[C@@H]1C[C@]1(NC(=O)[C@@H]1C[C@@H]2CN1C(=O)[C@H](C(C)(C)C)NC(=O)OCCC/C=C/c1ccccc1CN(C)C(=O)O2)C(=O)NS(=O)(=O)C1CC1,610
4,C=C[C@@H]1C[C@]1(NC(=O)[C@@H]1C[C@@H]2CN1C(=O)[C@H](C(C)(C)C)NC(=O)OCCC/C=C/c1cccc3c1CN(C3)C(=O)O2)C(=O)NS(=O)(=O)C1CC1,32

# Tested on: Hepatitis C virus
# Test: Antiviral activity against HCV JFH-1 infected in human HuH7 cells assessed as inhibition of viral replication after 24 hrs by replicon assay in presence of 10% fetal bovine serum
# Assay type: functional, organism-based, Hepacivirus hominis
# Conditions: JFH-1, Huh-7, 24 h
# Summary of the method: as §2
row,IC50 [nM],Structure (SMILES)
1,150,C=C[C@@H]1C[C@]1(NC(=O)[C@@H]1C[C@@H]2CN1C(=O)[C@H](C(C)(C)C)NC(=O)OCCC/C=C/c1cccc3c1CN(C3)C(=O)O2)C(=O)NS(=O)(=O)C1CC1

# Tested on: not listed separately
# Test: Drug level in Sprague-Dawley rat liver at 5 mg/kg, po after 4 hrs by LC/MS analysis
# Assay type: ADME, organism-based
# Design: dose 5 mg/kg, route oral
# Conditions: read-out: Drug uptake
# Summary of the method: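 Rats given a single oral dose as a PEG400 solution (2.0 mL/kg). Liver collected at the terminal time point and homogenized in buffer. Drug extracted liquid-liquid and quantified by LC/MS against standards and QCs.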
row,concentration at 4 h [nM],Structure (SMILES)
1,450,C=C[C@@H]1C[C@]1(NC(=O)[C@@H]1C[C@@H]2CN1C(=O)[C@H](C(C)(C)C)NC(=O)OCCC/C=C/c1cccc(c1)CN(C)C(=O)O2)C(=O)NS(=O)(=O)C1CC1
2,910,C=C[C@@H]1C[C@]1(NC(=O)[C@@H]1C[C@@H]2CN1C(=O)[C@H](C(C)(C)C)NC(=O)OCCC/C=C/c1cccc3c1CN(C3)C(=O)O2)C(=O)NS(=O)(=O)C1CC1

# Tested on: not listed separately
# Test: Inhibition of HCV1b BK full length NS3/4A protease expressed in Escherichia coli after 1 hr by time-resolved fluorescence assay
# Design: species or system Hepatitis C virus (isolate BK)
# Conditions: not given
# Summary of the method: as §1
row,Structure (SMILES),Ki [nM]
1,C=C[C@@H]1C[C@]1(NC(=O)[C@@H]1C[C@@H]2CN1C(=O)[C@H](C(C)(C)C)NC(=O)OCCC/C=C/c1cccc(c1)CN(C)C(=O)O2)C(=O)NS(=O)(=O)C1CC1,0.14
2,C=C[C@@H]1C[C@]1(NC(=O)[C@@H]1C[C@@H]2CN1C(=O)[C@H](C(C)(C)C)NC(=O)OCCC/C=C/c1cccc3c1CCN(C3)C(=O)O2)C(=O)NS(=O)(=O)C1CC1,8.3
3,C=C[C@@H]1C[C@]1(NC(=O)[C@@H]1C[C@@H]2CN1C(=O)[C@H](C(C)(C)C)NC(=O)OCCC/C=C/c1ccccc1CN(C)C(=O)O2)C(=O)NS(=O)(=O)C1CC1,1.6
4,C=C[C@@H]1C[C@]1(NC(=O)[C@@H]1C[C@@H]2CN1C(=O)[C@H](C(C)(C)C)NC(=O)OCCC/C=C/c1cccc3c1CN(C3)C(=O)O2)C(=O)NS(=O)(=O)C1CC1,0.05

# Tested on: Hepatitis C virus
# Test: Antiviral activity against HCV Con1 infected in human HuH7 cells assessed as inhibition of viral replication after 24 hrs by replicon assay in presence of 10% fetal bovine serum
# Assay type: functional, organism-based, Hepacivirus hominis
# Conditions: Con1, Huh-7, 24 h
# Summary of the method: as §2
row,IC50 [nM],Structure (SMILES)
1,28,C=C[C@@H]1C[C@]1(NC(=O)[C@@H]1C[C@@H]2CN1C(=O)[C@H](C(C)(C)C)NC(=O)OCCC/C=C/c1cccc(c1)CN(C)C(=O)O2)C(=O)NS(=O)(=O)C1CC1
2,730,C=C[C@@H]1C[C@]1(NC(=O)[C@@H]1C[C@@H]2CN1C(=O)[C@H](C(C)(C)C)NC(=O)OCCC/C=C/c1cccc3c1CCN(C3)C(=O)O2)C(=O)NS(=O)(=O)C1CC1
3,98,C=C[C@@H]1C[C@]1(NC(=O)[C@@H]1C[C@@H]2CN1C(=O)[C@H](C(C)(C)C)NC(=O)OCCC/C=C/c1ccccc1CN(C)C(=O)O2)C(=O)NS(=O)(=O)C1CC1
4,7,C=C[C@@H]1C[C@]1(NC(=O)[C@@H]1C[C@@H]2CN1C(=O)[C@H](C(C)(C)C)NC(=O)OCCC/C=C/c1cccc3c1CN(C3)C(=O)O2)C(=O)NS(=O)(=O)C1CC1
